One assay has as its system Influenza A virus. Nature of the assay: Inhibition of Influenza A virus (A/gull/Pennsylvania/4175/83 (H5N1)) replication in MDCK cells by virus yield reduction assay. Format: functional.
The test system of assay [1] is Mus musculus. Nature of the assay: Effect on survival of BALB/c mouse infected with influenza A virus (A/duck/Minnesota/1525/1981 (H5N1)) at 300 mg/kg/day, po qid for 5 days administered 1 hr after infection relative to carboxymethyl cellulose. The format is functional, organism-based.
For assay [2], the system named is Mus musculus. Nature of the assay: Effect on survival of BALB/c mouse infected with influenza A virus (A/duck/Minnesota/1525/1981 (H5N1)) at 100 mg/kg/day, po qid for 5 days administered 1 hr after infection relative to carboxymethyl cellulose. The format is functional, organism-based.
The test system of assay [3] is Mus musculus. Nature of the assay: Lowering of arterial oxygen saturation decline in BALB/c mouse infected with influenza A virus (A/duck/Minnesota/1525/1981 (H5N1)) at 300 mg/kg/day, po once daily for 5 days administered 1 hr after infection measured on day 11 relative to carboxymethyl cellulose. The format is functional.
Assay [4] has as its system Mus musculus. Nature of the assay: Inhibition of increase in lung weight of BALB/c mouse infected with influenza A virus (A/duck/Minnesota/1525/1981 (H5N1)) at 300 mg/kg/day, po qid for 5 days administered 1 hr after infection measured on day 6 relative to carboxymethyl cellulose. Format: functional.
Assay [5] has as its system Mus musculus. Nature of the assay: Inhibition of increase in lung weight of BALB/c mouse infected with influenza A virus (A/duck/Minnesota/1525/1981 (H5N1)) at 33 mg/kg/day, po qid for 5 days administered 1 hr after infection measured on day 6 relative to carboxymethyl cellulose. The format is functional.
For assay [6], the system named is Mus musculus. Nature of the assay: Lowering of Arterial oxygen saturation decline in BALB/c mouse infected with influenza A virus (A/duck/Minnesota/1525/1981 (H5N1)) at 100 mg/kg/day, po qid for 5 days administered 1 hr after infection measured on day 11 relative to carboxymethyl cellulose. Format: functional. The method in brief:
(§1)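 Arterial oxygen saturation was measured by pulse oximeter, with the ear probe placed on the thigh and read after 30 s stabilization. Values were taken on day 11, 10 mice per group. Mice dead from infection were assigned 75%. Means were compared with CMC controls by t test.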

The subject of assay [7] is Mus musculus. As to the kind of experiment: Effect on survival in BALB/c mouse infected with influenza A virus (A/duck/Minnesota/1525/1981 (H5N1)) at 300 mg/kg/day, po administered 4 hrs after infection relative to carboxymethyl cellulose. Format: functional, organism-based.
The test system of assay [8] is Mus musculus. Nature of the assay: Effect on survival in BALB/c mouse infected with influenza A virus (A/duck/Minnesota/1525/1981 (H5N1)) at 300 mg/kg/day, po administered 12 hrs after infection relative to carboxymethyl cellulose. The format is functional, organism-based.
Assay [9] deals with Mus musculus. Nature of the assay: Effect on survival in BALB/c mouse infected with influenza A virus (A/duck/Minnesota/1525/1981 (H5N1)) at 600 mg/kg/day, po administered 12 hrs after infection relative to carboxymethyl cellulose. The format is functional, organism-based.
The test system of assay [10] is Mus musculus. As to the kind of experiment: Effect on survival in BALB/c mouse infected with influenza A virus (A/duck/Minnesota/1525/1981 (H5N1)) at 300 mg/kg/day, po administered 24 hrs after infection relative to carboxymethyl cellulose. Format: functional, organism-based.
Assay [11] has as its system Mus musculus. Nature of the assay: Effect on survival in BALB/c mouse infected with influenza A virus (A/duck/Minnesota/1525/1981 (H5N1)) at 600 mg/kg/day, po administered 24 hrs after infection relative to carboxymethyl cellulose. Format: functional, organism-based.
Assay [12] has as its system Mus musculus. As to the kind of experiment: Effect on survival in BALB/c mouse infected with influenza A virus (A/duck/Minnesota/1525/1981 (H5N1)) at 300 mg/kg/day, po administered 48 hrs after infection relative to carboxymethyl cellulose. Format: functional, organism-based.
Assay [13] concerns Mus musculus. As to the kind of experiment: Effect on survival in BALB/c mouse infected with influenza A virus (A/duck/Minnesota/1525/1981 (H5N1)) at 600 mg/kg/day, po administered 48 hrs after infection relative to carboxymethyl cellulose. The format is functional, organism-based.
Assay [14] deals with Mus musculus. As to the kind of experiment: Lowering of arterial oxygen saturation decline in BALB/c mouse infected with influenza A virus (A/duck/Minnesota/1525/1981 (H5N1)) at 3 mg/kg/day, po once daily for 5 days administered 1 hr after infection measured on day 11 relative to carboxymethyl cellulose. The format is functional.
Assay [15] has as its system Mus musculus. As to the kind of experiment: Lowering of arterial oxygen saturation decline in BALB/c mouse infected with influenza A virus (A/duck/Minnesota/1525/1981 (H5N1)) at 300 mg/kg/day, po qid for 5 days administered 24 hrs after infection measured on day 11 relative to carboxymethyl cellulose. Format: functional.
Assay [16] concerns Mus musculus. Nature of the assay: Lowering of arterial oxygen saturation decline in BALB/c mouse infected with influenza A virus (A/duck/Minnesota/1525/1981 (H5N1)) at 300 mg/kg/day, po qid for 5 days administered 60 hrs after infection measured on day 11 relative to carboxymethyl cellulose. Format: functional.
Assay [17] concerns Mus musculus. As to the kind of experiment: Lowering of arterial oxygen saturation decline in BALB/c mouse infected with influenza A virus (A/duck/Minnesota/1525/1981 (H5N1)) at 300 mg/kg/day, po qid for 5 days administered 72 hrs after infection measured on day 11 relative to carboxymethyl cellulose. Format: functional.
Assay [18] deals with Mus musculus. Nature of the assay: Lowering of Arterial oxygen saturation decline in BALB/c mouse infected with influenza A virus (A/duck/Minnesota/1525/1981 (H5N1)) at 300 mg/kg/day, po twice daily for 5 days administered 1 hr after infection measured on day 11 relative to carboxymethyl cellulose. The format is functional.
The test system of assay [19] is Mus musculus. As to the kind of experiment: Lowering of Arterial oxygen saturation decline in BALB/c mouse infected with influenza A virus (A/duck/Minnesota/1525/1981 (H5N1)) at 100 mg/kg/day, po twice daily for 5 days administered 1 hr after infection measured on day 11 relative to carboxymethyl cellulose. Format: functional. In short, it runs like this:
as §1

Assay [20] has as its system Mus musculus. Nature of the assay: Lowering of Arterial oxygen saturation decline in BALB/c mouse infected with influenza A virus (A/duck/Minnesota/1525/1981 (H5N1)) at 10 mg/kg/day, po twice daily for 5 days administered 1 hr after infection measured on day 11 relative to carboxymethyl cellulose. The format is functional. The method in brief:
as §1

From ChEMBL document CHEMBL1142087 (Antimicrob Agents Chemother, 2007) come the findings set out here.

Active and inactive are the calls of the source. The calls are words filed in the database; no cut-off is given here.

As usually defined, the EC90 is the concentration needed for an effect of 90%. High values mean a need for much substance, low ones an effect from little substance. `NC(=O)c1nc(F)cnc1O` [FAVIPIRAVIR] yielded an EC90 in the assay on Influenza A virus of 7.7 µM. In addition, the result in the assay with Mus musculus [1], with Mus musculus [2], in the assay with Mus musculus [7], in the assay with Mus musculus [8], in the assay on Mus musculus [9] and with Mus musculus [10] was Active. The outcome with Mus musculus [11], in the assay on Mus musculus [12] and in the assay on Mus musculus [13] was Active. Further, the Activity is on record as 82.7% in the assay with Mus musculus [3]; 146 mg in the assay on Mus musculus [4]; 217 mg in the assay on Mus musculus [5]; 85.9% with Mus musculus [6]; 75% in the assay on Mus musculus [14]; 85.3% in the assay with Mus musculus [15]. In addition, the Activity with Mus musculus [16] was found to be 84.6%; in the assay with Mus musculus [17], 84.1%; in the assay with Mus musculus [18] it was 86.9%; with Mus musculus [19], 84.2%; with Mus musculus [20] it was 75.5%.
